Reference: ChEMBL document CHEMBL3243972, “Analogues of ornithine as inhibitors of ornithine decarboxylase. New deductions concerning the topography of the enzyme's active site” (J Med Chem, 1978)
The source made the active and inactive calls. No cut-off for these calls is given here.

Columns and labels:
[1] = Binding affinity to pyridoxal-phosphate
Ornithine decarboxylase [2] = target: T1, Ornithine decarboxylase (Bos taurus, UniProt P27117); assay: Competitive inhibition of bull prostate ornithine decarboxylase using DL-[1-14C]ornithine as substrate after 1 hr by dixon plot analysis; set-up: species or system Prostate gland
T1 sequence (P27117 whole entry): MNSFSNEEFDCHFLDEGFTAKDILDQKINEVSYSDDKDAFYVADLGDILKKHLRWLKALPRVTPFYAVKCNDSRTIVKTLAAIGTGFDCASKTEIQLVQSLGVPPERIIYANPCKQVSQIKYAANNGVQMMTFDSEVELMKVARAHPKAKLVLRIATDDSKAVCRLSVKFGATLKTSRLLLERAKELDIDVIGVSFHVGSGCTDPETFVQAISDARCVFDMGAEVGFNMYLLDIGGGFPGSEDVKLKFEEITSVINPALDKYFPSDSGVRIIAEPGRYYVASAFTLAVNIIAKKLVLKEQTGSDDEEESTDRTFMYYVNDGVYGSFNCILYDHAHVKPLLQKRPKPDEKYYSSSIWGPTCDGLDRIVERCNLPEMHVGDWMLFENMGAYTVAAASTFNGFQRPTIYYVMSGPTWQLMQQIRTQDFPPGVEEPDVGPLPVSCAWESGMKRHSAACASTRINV
In short: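 Bull prostate ODC purified ~fourfold: homogenized at 4 °C in Tris-HCl 10 mM pH 7.2, sucrose, EDTA, DTT 5 mM, PLP 0.1 mM; 20000g and 105000g spins, 20–50% (NH4)2SO4 cut, dialysis. Assay in 0.95 mL Tris-HCl pH 7.2 with PLP 0.1 µmol, DTT 5 µmol, DL-[1-14C]ornithine 0.043 µmol, L-ornithine 0.8 µmol; 14CO2 counted after 1 h at 37 °C; KI from Dixon plots, least-squares fit.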

Ornithine decarboxylase [3] = target: T2, Ornithine decarboxylase (Rattus norvegicus, UniProt P09057); assay: Competitive inhibition of Sprague-Dawley rat prostate ornithine decarboxylase using DL-[1-14C]ornithine as substrate by liquid scintillation counting analysis; set-up: species or system Prostate gland
T2 sequence (P09057 whole entry): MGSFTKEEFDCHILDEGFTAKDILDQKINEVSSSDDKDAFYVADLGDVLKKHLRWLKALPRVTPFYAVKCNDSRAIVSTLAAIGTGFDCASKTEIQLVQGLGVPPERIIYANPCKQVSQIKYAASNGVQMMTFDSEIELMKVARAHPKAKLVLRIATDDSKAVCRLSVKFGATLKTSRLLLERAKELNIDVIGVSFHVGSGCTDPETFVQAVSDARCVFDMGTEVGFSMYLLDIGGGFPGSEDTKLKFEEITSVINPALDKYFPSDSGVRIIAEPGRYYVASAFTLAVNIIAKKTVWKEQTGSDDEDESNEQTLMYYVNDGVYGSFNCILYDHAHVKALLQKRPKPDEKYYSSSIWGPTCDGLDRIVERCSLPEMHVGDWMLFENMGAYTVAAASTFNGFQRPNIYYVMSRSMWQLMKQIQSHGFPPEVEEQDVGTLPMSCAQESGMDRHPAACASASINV

[4] = target: T3, Ornithine decarboxylase (Rattus norvegicus) (UniProt P09057); assay: Competitive inhibition of rat liver ornithine decarboxylase using DL-[1-14C]ornithine as substrate at 1 mM after 1 hr by dixon plot analysis
T3 sequence (whole entry): T2 sequence (P09057 whole entry)

Ornithine decarboxylase [5] = target: T2, Ornithine decarboxylase; assay: Competitive inhibition of ornithine decarboxylase in rat HTC cells using DL-[1-14C]ornithine as substrate after 1 hr by dixon plot analysis; format: cell-based
In short: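 HTC hepatoma cell ODC; sodium phosphate pH 7.1 assay with PLP 0.1 µmol, DTT 5 µmol, DL-[1-14C]ornithine 0.043 µmol, L-ornithine 0.8 µmol, final 0.95 mL; enzyme added to start; 14CO2 measured after 1 h at 37 °C. KI from Dixon plots, or for some values from ID50 at ornithine equal to KM, taking KI = ID50/2.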

[6] = target: T3, Ornithine decarboxylase (Rattus norvegicus); assay: Competitive inhibition of rat liver ornithine decarboxylase using DL-[1-14C]ornithine as substrate at 4 mM after 1 hr by dixon plot analysis
[7] = target: T3, Ornithine decarboxylase (Rattus norvegicus); assay: Competitive inhibition of rat liver ornithine decarboxylase using DL-[1-14C]ornithine as substrate at 0.25 mM after 1 hr by dixon plot analysis
Ornithine decarboxylase [8] = target: T2, Ornithine decarboxylase; assay: Competitive inhibition of rat liver ornithine decarboxylase using DL-[1-14C]ornithine as substrate after 1 hr by dixon plot analysis
In short: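 ODC from livers of rats given thioacetamide 18 h before sacrifice, ~tenfold purified by acid treatment at pH 4.6. Incubation: sodium phosphate pH 7.1, PLP 0.1 µmol, DTT 5 µmol, DL-[1-14C]ornithine 0.043 µmol plus L-ornithine 0.8 µmol in 0.95 mL; 14CO2 release after 1 h at 37 °C; KI from Dixon plots by least-squares fit.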

[9] = target: T3, Ornithine decarboxylase (Rattus norvegicus); assay: Inhibition of rat prostate ornithine decarboxylase at 10 mM; conditions: Prostate gland
[10] = target: T3, Ornithine decarboxylase (Rattus norvegicus); assay: Competitive inhibition of ornithine decarboxylase in rat HTC cells using DL-[1-14C]ornithine as substrate at 1 mM after 1 hr by dixon plot analysis; format: cell-based
[11] = target: Ornithine decarboxylase (Bos taurus); assay: Inhibition of bull prostate ornithine decarboxylase

Structure (SMILES) | Kd [1] [µM] | Ki (Ornithine decarboxylase [2]) [µM] | Ki (Ornithine decarboxylase [8]) [µM] | further results
NCCC[C@H](N)C(=O)O [ORNITHINE] | 1250 | – | – | –
NCCCCNCCCN [SPERMIDINE] | 700 | 3000 | – | Ki (Ornithine decarboxylase [3]): 2700 µM
CN(C)CCCC(C)(N)C(=O)O (racemic) | – | – | – | inhibition [4]: inactive
CC(N)(CCCNCCCN)C(=O)O (racemic; 3) | 900 | 4400 | – | Ki (Ornithine decarboxylase [5]; htc): Not Active
CC(N)(CCCCN)C(=O)O (racemic) | – | – | – | inhibition [6]: inactive
N[C@H]1CC[C@@](N)(C(=O)O)CC1 | – | – | – | inhibition [7]: inactive
NCCCC(N)(CO)C(=O)O (racemic) | – | – | – | inhibition [4]: inactive
CNCCCC(C)(N)C(=O)O (racemic) | 5360 | 740 | 500 | –
NCCC[C@@H](N)C(=O)O | – | – | – | inhibition [9]: 25%
C[C@](N)(CCCN)C(=O)O | 2350 | 20 | 19 | Ki (Ornithine decarboxylase [5]; read-out: Ki): 20 µM
NCCCC(N)c1nnn[nH]1 (centres undefined) | – | 70 | 120 | Ki (Ornithine decarboxylase [5]; read-out: Ki): 140 µM
N[C@H]1CC[C@](N)(C(=O)O)CC1 | – | – | 70 | Ki (Ornithine decarboxylase [5]; read-out: Ki): 70 µM
CC(N)(CCCNCCCN)C(=O)O (racemic; 8) | – | 5500 | – | –
NCCCCN [PUTRESCINE] | 800 | – | – | –
CC(N)(CCN)C(=O)O (racemic) | – | – | – | inhibition [6]: inactive
NCCC(O)C(N)C(=O)O (racemic) | – | – | – | inhibition [10]: inactive
CC(N)(CCCN)C(=O)O (racemic) | – | – | 40 | Ki (Ornithine decarboxylase [5]; read-out: Ki): 40 µM
C[C@@](N)(CCCN)C(=O)O | – | 1000 | 1300 | Ki (Ornithine decarboxylase [5]; read-out: Ki): 1050 µM
NC/C=C/C(N)C(=O)O (racemic) | – | – | – | Ki [11]: 4400 µM
